Measured values: ChEMBL document CHEMBL5674882, “Benzolactam-related compounds promote apoptosis of HIV-infected human cells via protein kinase C-induced HIV latency reversal” (J Biol Chem, 2019)
Activity calls are given as the source filed them. No cut-off for these calls is given here.

What was measured:
[1] = target: T1, Protein kinase C (PKC) (Homo sapiens) (UniProt O94806+P41743+P17252+P05129+Q05655+P05771+Q05513+Q02156+P24723+Q15139+Q04759); experiment: Activation of PKC in human J-Lat 10.6 cells infected with latent HIV-1 assessed as reversal of HIV-1 latency by measuring increase of GFP-positive cells at 100 to 400 nM in presence of 500 nM GSK525762A incubated for 24 hrs by flow cytometry; type: cell-based; details: filed as activator, dose 100-400 nM
[2] = target: T1, Protein kinase C (PKC) (Homo sapiens); experiment: Activation of PKC in human J-Lat 10.6 cells infected with latent HIV-1 assessed as reversal of HIV-1 latency by measuring increase of GFP-positive cells at 100 to 400 nM in presence of 1 uM SAHA incubated for 24 hrs by flow cytometry; type: cell-based; details: filed as activator, dose 100-400 nM
[3] = test system: U-937; experiment: Induction of apoptosis in human U-937 cells assessed as caspase-3 activation at 1 uM incubated for 24 hrs by flow cytometry; type: functional
Method in brief: (§1)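 Cells fixed in 1% paraformaldehyde, permeabilized, stained 30 min on ice with anti-active caspase-3 mAb, and analysed by flow cytometry. Three independent experiments.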

[4] = target: T1, Protein kinase C (PKC) (Homo sapiens); experiment: Synergistic activation of PKC in human J-Lat 10.6 cells infected with latent HIV-1 assessed as reversal of HIV-1 latency by measuring increase of GFP-positive cells at 400 nM in presence of 500 nM JQ1 incubated for 24 hrs by flow cytometry; type: cell-based; details: filed as activator
Method in brief: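 J-Lat 10.6 cells at 5 × 10^5 cells/ml treated 24 h alone or with 500 nm JQ1. GFP-positive cells counted by flow cytometry. Fraction affected normalised to PMA response after subtracting the no-drug value. Synergy by Bliss independence (Δfaxy). Mean ± S.D. of three independent experiments.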

[5] = test system: ACH-2 cell line; experiment: Induction of apoptosis in human ACH-2 cells assessed as caspase-3 activation at 1 uM incubated for 24 hrs by flow cytometry; type: functional; method in brief: as §1
[6] = target: T1, Protein kinase C (PKC) (Homo sapiens); experiment: Synergistic activation of PKC in CD4+ T-cells purified from HIV-infected patient assessed as increase in transcription of HIV mRNA at 5 uM incubated for 24 hrs by qRT-PCR method; type: cell-based; details: CD4+ T cell, filed as activator
Method in brief: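 CD4+ T-cells purified from PBMC of patients on cART for at least 5 years with plasma viral load <20 copies/ml. Cells plated at 2.5 × 10^6 cells/ml and treated 24 h, alone or with 1 μm JQ1. Intracellular HIV RNA measured by qRT-PCR against a plasmid standard curve, normalised per ng input RNA, relative to untreated cells. Synergy assessed by Bliss independence model.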

[7] = Toxicity in human CD4+ T-cells assessed as elevation of supernatant cytokine concentrations of TNFalpha incubated for 24 hrs by bead-based immunoassay; details: cd4+ t cell
Method in brief: (§2)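 Purified CD4+ T-cells from healthy donors treated 24 h with 1 μm drug, 1 μm JQ1, or the combination. IL-2, IL-5, IL-6, IL-13, TNFα and IFN-γ in supernatants measured by flow-cytometry bead-based Th1/Th2 immunoassay. Run in duplicate.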

[8] = target: T1, Protein kinase C (PKC) (Homo sapiens); experiment: Activation of PKC in human ACH-2 cells infected with latent HIV-1 assessed as reversal of HIV-1 latency by measuring increase in p24 antigen level at 1 to 10000 nM incubated for 48 hrs by chemiluminescent enzyme immunoassay; type: cell-based; details: ACH-2 cell line, filed as activator, dose 1-10000 nM
Method in brief: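 ACH-2 or U1 cells (5 × 10^5 cells/ml) incubated 48 h with graded drug concentrations. Supernatant p24 antigen measured by automated chemiluminescent immunoassay. EC50 calculated taking the maximum response with excess PMA as 100%. Means ± S.D. of three independent experiments.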

[9] = Induction of apoptosis in human CEM A3.01 cells assessed as caspase-3 activation at 1 uM incubated for 24 hrs by flow cytometry; type: functional; method in brief: as §1
[10] = test system: U1; experiment: Induction of apoptosis in human U1 cells at 1 uM incubated for 48 hrs after pre-incubated for 2 hrs with 20 uM caspase inhibitor Q-VD-Oph by propidium iodide/annexin-V staining based flow cytometry relative to compound alone control; type: functional; design: scale not given: the % may be the effect or the level left
Method in brief: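 ACH-2 or U1 cells pretreated 2 h with 20 µM pan-caspase inhibitor Q-VD-Oph, then exposed to 1 µM compound for 48 h. Annexin-V/PI staining by flow cytometry; apoptotic proportions compared with and without Q-VD-Oph. Mean ± S.D.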

[11] = Toxicity in human CD4+ T-cells assessed as elevation of supernatant cytokine concentrations of IFNgamma incubated for 24 hrs by bead-based immunoassay; details: cd4+ t cell; method in brief: as §2
[12] = Toxicity in human CD4+ T-cells assessed as elevation of supernatant cytokine concentrations of IL-2 incubated for 24 hrs in presence of JQ1 by bead-based immunoassay; details: cd4+ t cell; method in brief: as §2
[13] = target: T1, Protein kinase C (PKC) (Homo sapiens); experiment: Activation of PKC in human J-Lat 10.6 cells infected with latent HIV-1 assessed as reversal of HIV-1 latency by measuring increase of GFP-positive cells at 100 to 400 nM in presence of 10 nM Panobinostat incubated for 24 hrs by flow cytometry; type: cell-based; details: filed as activator, dose 100-400 nM
[14] = test system: J-Lat 6.3; experiment: Induction of apoptosis in human J-Lat 6.3 cells at 1 uM incubated for 48 hrs by propidium iodide/annexin-V staining based flow cytometry (reference value: 3.16%); type: functional
[15] = target: T1, Protein kinase C (PKC) (Homo sapiens); experiment: Activation of PKC in human J-Lat 6.3 cells infected with latent HIV-1 assessed as reversal of HIV-1 latency by measuring increase of GFP-positive cells at 10 uM in presence of PKC alpha/beta/gamma inhibitor GF109203X incubated for 24 hrs by flow cytometry; type: cell-based
Method in brief: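 J-Lat 6.3 cells pretreated 3 h with a PKC inhibitor: Gö 6983 1 µM, Gö 6976 1 µM, GF 109203X 1 µM, PKCθ/δ inhibitor 10 µM, or Rottlerin 1 µM. Then exposed to 10 µM compound for 24 h; GFP-positive cells counted by flow cytometry. Mean ± S.D.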

[16] = Toxicity in human CD4+ T-cells assessed as elevation of supernatant cytokine concentrations of IL-13 incubated for 24 hrs in presence of JQ1 by bead-based immunoassay; details: cd4+ t cell; method in brief: as §2
[17] = Toxicity in human CD4+ T-cells assessed as increase in ratio of CD25+ cells incubated for 24 hrs by flow cytometry; type: cell-based; details: cd4+ t cell
Method in brief: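 Primary CD4+ T-cells from healthy donors treated with drug for 24 h. Cells stained with anti-CD25 and anti-CD69 antibodies (plus CD3, CD4, HLA-DR) for 30 min on ice, then marker-positive proportions quantified by flow cytometry.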

[18] = Toxicity in human CD4+ T-cells assessed as elevation of supernatant cytokine concentrations of IL-6 incubated for 24 hrs in presence of JQ1 by bead-based immunoassay; details: cd4+ t cell; method in brief: as §2
[19] = Toxicity in human CD4+ T-cells assessed as increase in dead cells at 1 uM in presence of JQ1; type: cell-based; details: cd4+ t cell
Method in brief: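 Primary cells exposed 24 h to 1 μm drug, 1 μm JQ1, or both (1 μm each). Dead cells scored by propidium iodide staining.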

[20] = test system: U1; experiment: Induction of apoptosis in human U1 cells at 1 uM incubated for 48 hrs by propidium iodide/annexin-V staining based flow cytometry; type: functional
[21] = Toxicity in human CD4+ T-cells assessed as elevation of supernatant cytokine concentrations of TNFalpha incubated for 24 hrs in presence of JQ1 by bead-based immunoassay; details: cd4+ t cell; method in brief: as §2

Q: For CCCCCCCCCCc1ccc2c(c1)N(C)[C@@H](C(C)C)C(=O)N[C@H](CO)C2, which Activity [1] is on record?
A: Active

Q: What about the Activity [2] of the same compound?
A: Active

Q: And the Activity [3]?
A: 0.5%

Q: What about the Activity [4] of the same compound?
A: 73.1%

Q: And the Activity [5]?
A: 23%

Q: What about the fold change (FC) [6] of the same compound?
A: 1.4

Q: And the Activity [7]?
A: Toxic

Q: What about the Activity [8] of the same compound?
A: Active

Q: And the Activity [9]?
A: 2.01%

Q: And the Activity [10]?
A: 20%

Q: What about the Activity [11] of the same compound?
A: Toxic

Q: What about the Activity [12] of the same compound?
A: Non-Toxic

Q: What about the Activity [13] of the same compound?
A: Active

Q: And the Activity [14]?
A: 17%

Q: And the Activity [15]?
A: inactive

Q: And the Activity [16]?
A: Non-Toxic

Q: And the Activity [17]?
A: Non-Toxic

Q: What about the Activity [18] of the same compound?
A: Non-Toxic

Q: And the Activity [19]?
A: Non-Toxic

Q: And the Activity [20]?
A: 28.4%

Q: And the Activity [21]?
A: Non-Toxic
